# pPAFAH inh – inhibitors of human plasma PAF acetylhydrolase (pPAFAH) | recombinant pPAFAH, FP-rhodamine probe fluorescence polarization | inhibition, % at 3.39 µM | 1.5% of 330,000 active | Q13093;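 active = inhibition above the mean inhibition across the screen plus 3 SD, cut at about 25% in these data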;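 note: inhibitors block binding of the rhodamine activity-based probe so polarization drops; 0% = enzyme with DMSO and 100% = wells lacking pPAFAH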
# ABHD4 inh – inhibitors of mouse ABHD4; Q8VD66; purified mABHD4, FP-Rh probe fluorescence polarization; inhibition, % at 8.92 µM; 0.54% of 370,000 active; AID 720543;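 active = inhibition exceeding the mean over every tested compound plus 3 SD, cut at about 30% in these data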;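 note: 0% = plate median of compound wells and 100% = S159A mutant with DMSO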
#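 Doses – 8.92 µM, single dose · Material – wild-type mouse ABHD4 protein · Replication – single well per compound (singlicate) · Measure – percent inhibition of probe binding, normalized to plate controls · Schedule – 45 min compound pre-incubation plus 60 min probe step, 25 °C · Detection – fluorescence polarization with parallel and perpendicular emission, 525/598 nm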
# PAFAH2 inh – inhibitors of human PAFAH2 | 0.99% of 340,000 active | Q99487 | inhibition, % at 3.39 µM | AID 492956 | recombinant PAFAH2, FP-rhodamine activity probe, fluorescence polarization;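 active = inhibition above the mean over all tested compounds plus 3 SD, cut at about 30% in these data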;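 note: inhibitors block probe labeling of enzyme so polarization drops; 0% = enzyme with DMSO and 100% = wells lacking PAFAH2 protein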
# PAFAH1B3 inh – blocks human PAF acetylhydrolase 1B catalytic subunit 3; Q15102; recombinant PAFAH1B3, FP-rhodamine probe, fluorescence polarization; inhibition, % at 3.39 µM; 0.28% of 340,000 active;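 active = inhibition above the screen-wide average of all tested compounds plus 3 SD, cut at about 25% in these data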;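 note: 0% = enzyme with DMSO only and 100% = wells lacking PAFAH1B3 protein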
# HTRA1 inh – HTRA1 (human) protease inhibition; inhibition, % at 5.96 µM; recombinant HTRA1, FP-rhodamine activity-based probe, fluorescence polarization; AID 504803; 0.5% of 340,000 active; Q92743; in the data active = inhibition above about 36%;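 note: 0% = enzyme with DMSO and 100% = wells lacking enzyme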
# Target sequence (Q92743 whole entry, looked up): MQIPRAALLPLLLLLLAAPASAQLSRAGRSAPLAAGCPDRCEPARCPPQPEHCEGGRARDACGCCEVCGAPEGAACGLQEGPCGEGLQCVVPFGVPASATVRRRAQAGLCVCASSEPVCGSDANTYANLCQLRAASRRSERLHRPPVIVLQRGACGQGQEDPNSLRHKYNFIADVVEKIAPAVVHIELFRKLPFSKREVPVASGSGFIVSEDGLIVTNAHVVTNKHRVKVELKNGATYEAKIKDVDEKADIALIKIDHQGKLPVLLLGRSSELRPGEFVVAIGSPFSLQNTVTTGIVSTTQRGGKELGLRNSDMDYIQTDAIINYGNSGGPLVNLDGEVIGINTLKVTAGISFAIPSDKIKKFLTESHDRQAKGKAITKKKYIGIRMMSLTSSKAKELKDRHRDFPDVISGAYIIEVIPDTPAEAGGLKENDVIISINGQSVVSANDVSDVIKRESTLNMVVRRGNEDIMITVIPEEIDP
# PAFAH1B2 inh – blocks human PAF acetylhydrolase 1b catalytic subunit 2; P68402; AID 492953; 1.2% of 340,000 active; recombinant PAFAH1B2, FP-rhodamine activity probe, fluorescence polarization; inhibition, % at 3.39 µM;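 active = inhibition above the mean of all tested compounds plus 3 SD, cut at about 24% in these data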;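 note: 0% = enzyme with DMSO and 100% = wells lacking PAFAH1B2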
# PAFAH2 confirm – confirmation of human PAFAH2 inhibitors; recombinant PAFAH2, FP-rhodamine activity probe, fluorescence polarization; AID 493030; shares compounds with PAFAH2 inh; inhibition, % at 3.39 µM; 65% of 2,300 active;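 active = mean inhibition over three repeats above a set limit taken from the earlier primary screen, cut at about 30% in these data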;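 note: inhibitor blocks binding of rhodamine activity probe so polarization falls; 0% = enzyme with DMSO and 100% = wells lacking PAFAH2 protein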
# Numbers without * were called inactive; · = no result given. This is a sample that favours compounds with a hit; in the whole collection about 2.8% have one here.
SMILES,pPAFAH inh,ABHD4 inh,PAFAH2 inh,PAFAH1B3 inh,HTRA1 inh,PAFAH1B2 inh,PAFAH2 confirm
OCCN(Cc1ccccc1)CC(O)COc1ccc(-c2ccccc2)cc1 (stereo unspecified),9,-3,8,0,-34,2,·
CCN1CCCCC(NC(=O)c2ccccc2C)C1=O (stereo unspecified),·,5,·,·,·,·,·
Cc1noc(NC(=O)c2ccccc2C(F)(F)F)c1C#N,3,-1,38*,8,2,1,1
Cc1cc(C(=O)OCC(=O)NC2CCCCC2)c(C)o1,7,-5,84*,-5,2,0,63*
O=C(NCc1ccccc1)C(=O)Nc1nc(C23CC4CC(CC(C4)C2)C3)cs1,3,7,-1,7,5,12,·
CCOc1ncccc1C(=O)OCC(=O)Nc1ccc(C)c(S(=O)(=O)N(C)C)c1,14,-3,80*,-2,-6,1,86*
CCOC(=O)c1c(C)[nH]c(C(=O)OCC(=O)NC2(C#N)CCCCC2)c1C,5,0,57*,3,-8,1,52*
Cc1ccc(S(=O)(=O)N2CCOCC2)cc1NC(=O)COC(=O)c1cccc(Cl)c1Cl,·,-13,41*,-1,-6,3,27
Cc1ccc(Cn2nnc3c2-c2cc(F)ccc2S(=O)(=O)N(C(C)(C)C)C3)cc1,·,-9,·,·,·,·,·
COc1ccc(C(=O)OCC(=O)NC(C)(C)C)cc1[N+](=O)[O-],3,1,39*,1,0,2,23
CCN1C(=O)c2ccc(-c3nc4ccccc4c(=O)o3)cc2C1=O,-3,2,35*,11,0,2,63*
CC(C)(C)NC(=O)COC(=O)/C=C/c1ccc(F)cc1,5,1,65*,9,-3,0,47*
CCOc1ccc(C(=O)OCC(=O)NCC2CCCO2)cc1 (stereo unspecified),3,1,48*,7,0,5,28
O=C(CSc1nc2ccccc2o1)NN=C/C=C\c1ccccc1[N+](=O)[O-],·,9,·,·,·,·,·
Cc1cc(C)n(-c2ccc(C(=O)OCC(=O)Nc3cc(S(C)(=O)=O)ccc3Cl)cc2)n1,23,5,36*,8,2,2,29
C[C@H]1COC(=O)[C@@H](Cc2ccc(F)cc2)C/C=C\C[C@@H](CC(=O)NCCO)C(=O)N1,2,7,7,-6,7,2,·
Cc1cccc(NC(=O)COC(=O)CC2CCCC2)c1C,·,-3,52*,-3,3,5,38*
Cc1ccc(C(=O)OCC(=O)Nc2cccc(S(=O)(=O)N3CCCCC3)c2)o1,6,0,42*,1,-15,3,26
N#CCC(=O)Nc1ccc(C(=O)OCC(=O)NCCCc2ccccc2)cc1,10,-13,38*,0,-28,1,30*
O=C(COC(=O)c1ccc(F)c(S(=O)(=O)N2CCOCC2)c1)NCc1ccc(Cl)cc1,7,-5,11,-3,1,1,·
Nc1[nH]c(C(=O)c2ccccc2)c(-c2ccc(Cl)cc2)c1C(=O)NCCC1=CCCCC1,·,5,·,·,·,·,·
CC(=O)c1c(C)[nH]c(C(=O)OCC(=O)Nc2ccc(Cl)cc2[N+](=O)[O-])c1C,4,-3,48*,-1,-3,6,32*
CC(C)(C)c1cc[n+](C2=C([O-])c3ccccc3C(=O)/C2=N\S(=O)(=O)c2cccs2)cc1,12,5,·,·,·,·,·
CC(C)(C)NC(=O)COC(=O)c1ccccc1C(=O)c1ccccc1,3,-3,69*,11,-10,4,56*
CCCc1cc(=O)oc2c3c(cc(OCC(=O)N[C@@H](CSC)C(=O)O)c12)OC(C)(C)CC3,·,-2,34*,3,-1,10,28
SMILES,pPAFAH inh,ABHD4 inh,PAFAH2 inh,PAFAH1B3 inh,HTRA1 inh,PAFAH1B2 inh,PAFAH2 confirm
CCOC(=O)CC[C@H]1CC[C@]2(CCCN(C(=O)C(C)(C)C)C2)O1,·,0,·,·,·,·,·
NC(=O)c1c(N)[nH]c(C(=O)c2ccccc2)c1-c1cccc2ccccc12,·,1,·,·,·,·,·
CCOC(=O)[C@]12CCCC=C1N(CCCOC)C(=O)[C@@H]2CC(=O)NCCCN1CCCC1=O,·,-4,·,·,·,·,·
Cc1ccc2c(c1)N(CCCC(=O)N(C)Cc1ccccc1F)C(=O)CO2,·,1,·,·,·,·,·
CCC[C@@H](CN1CCC[C@H]1CN1C(N)=NC[C@@H]1Cc1ccccc1)N1C[C@@H](Cc2ccccc2)N(CCCC2CCCC2)C1=N,4,·,-7,-5,0,-3,·
C=CCn1c(O)c(N=NC(=O)c2ccccc2NS(=O)(=O)c2cccs2)c2ccccc21,2,-4,37*,5,-3,9,27
Brc1ccccc1OCCCCn1cnc2ccccc21,2,-11,35*,2,-20,4,4
CCNC(=S)N/N=C1\C(=O)c2cccc3cccc1c23,-3,7,-3,12,5,3,·
COc1cc(/C=C/C(=O)OCC(=O)Nc2ccc3c(c2)OCO3)ccc1O,5,17,82*,3,4,-1,74*
CCN(CC)c1ccc(/C=N/n2c(-c3ccccc3Br)n[nH]c2=S)cc1,17,-3,31*,1,-6,9,10
O=C(CCN1C(=O)/C(=C/c2ccccc2)SC1=S)Nc1ccccn1,1,1,0,2,5,6,·
N#CC1(NC(=O)COC(=O)c2ccc(-c3ccc(O)cc3)cc2)CCCCC1,7,-6,76*,0,-20,-2,72*
N#CC1(NC(=O)COC(=O)c2cccc(-n3cnnn3)c2)CCCCC1,0,9,73*,5,4,7,72*
O=C1NN(c2ccccc2)C(=O)/C1=C\c1ccccc1,·,9,0,9,6,3,·
COc1ccc(C(=O)OCC(=O)NCC2CCCO2)c(F)c1 (stereo unspecified),8,4,38*,4,3,3,34*
